{"data": "Measurements gathered from unrelated publications", "ABL1 non-phosphorylated": "Tyrosine-protein kinase ABL1, non-phosphorylated (ABL1, Homo sapiens, UniProt P00519)", "ABL1 Y253F": "Tyrosine-protein kinase ABL1 (ABL1, Homo sapiens, UniProt P00519, Y253F)", "ABL1 T315I": "Tyrosine-protein kinase ABL1 (ABL1, Homo sapiens, UniProt P00519, T315I)", "ABL1 E255K phosphorylated": "Tyrosine-protein kinase ABL1, phosphorylated (ABL1, Homo sapiens, UniProt P00519, E255K)", "ABL1 F317I non-phosphorylated": "Tyrosine-protein kinase ABL1, non-phosphorylated (ABL1, Homo sapiens, UniProt P00519, F317I)", "ABL1 E255K": "Tyrosine-protein kinase ABL1 (ABL1, Homo sapiens, UniProt P00519, E255K)", "ABL1 F317L phosphorylated": "Tyrosine-protein kinase ABL1, phosphorylated (ABL1, Homo sapiens, UniProt P00519, F317L)", "ABL1": "Tyrosine-protein kinase ABL1 (ABL1, Homo sapiens, UniProt P00519)", "ABL1 F317I phosphorylated": "Tyrosine-protein kinase ABL1, phosphorylated (ABL1, Homo sapiens, UniProt P00519, F317I)", "note": "Lines come from different studies, so protocols differ."}
{"Compound": "N[C@@H]1CCN(c2nccc(-c3cnn4ncccc34)n2)C1", "target": "ABL1 non-phosphorylated", "observed": "binding", "technique": "competition with immobilised ligand", "tested at": "1 µM", "endpoint": "remaining binding", "value": "100%"}
{"Compound": "C[C@@]1(Cc2ccc(C#N)cc2)C(=O)N(c2cc(Cl)cc(Cl)c2)c2ncc(C(=O)NC3(c4nc(C5CCC5)no4)CC3)n21", "target": "Tyrosine-protein kinase ABL1, non-phosphorylated (ABL1, Homo sapiens, UniProt P00519, T315I)", "observed": "cell-free assay", "technique": "competition with immobilised ligand", "tested at": "1 µM", "endpoint": "remaining binding", "value": "100%"}
{"Compound": "Cc1cnc(NC2CCOCC2)nc1-n1cnc(C(=O)NC(CN)c2cc(F)cc(Cl)c2)c1 (centres unmarked)", "target": "ABL1 Y253F", "observed": "enzyme activity", "mode": "inhibitor", "technique": "radiometric", "tested at": "1 µM", "endpoint": "remaining activity", "value": "102%"}
{"Compound": "c1nc2c(Nc3ccc4c(c3)OCCO4)nc(Nc3ccc4c(c3)OCCO4)nc2[nH]1", "target": "ABL1 non-phosphorylated", "observed": "enzyme activity", "mode": "inhibitor", "tested at": "10 µM", "endpoint": "activity vs control", "value": "2.1%"}
{"Compound": "O=C(N1CCS(=O)(=O)CC1)N1C[C@H](c2ccc(OC(F)(F)F)cc2)C[C@H](c2nc(C3CC3)no2)C1", "target": "Tyrosine-protein kinase ABL1, phosphorylated (ABL1, Homo sapiens, UniProt P00519, H396P)", "observed": "cell-free assay", "technique": "competition with immobilised ligand", "tested at": "1 µM", "endpoint": "remaining binding", "value": "100%"}
{"Compound": "CNc1cccc2cc(C(=O)Nc3ccc(C(=O)O)cc3)c(=O)[nH]c12", "target": "ABL1 T315I", "observed": "enzyme activity", "mode": "inhibitor", "tested at": "10 µM", "endpoint": "inhibition", "value": "1.3%"}
{"Compound": "O=C(O)[C@@H]1[C@@H](Cn2nnc3ccccc3c2=O)CC[C@H]1C(=O)c1ccc(OCCC2CCOCC2)cc1", "target": "ABL1 E255K phosphorylated", "observed": "binding", "technique": "competition with immobilised ligand", "tested at": "1 µM", "endpoint": "remaining binding", "value": "84%"}
{"Compound": "O=C(c1ccc(Nc2ncc(Cl)c(-c3cc4ccccc4s3)n2)cc1)N1CCC(N2CCCC2)CC1", "target": "ABL1 F317I non-phosphorylated", "observed": "binding", "technique": "competition with immobilised ligand", "tested at": "1 µM", "endpoint": "remaining binding", "value": "74%"}
{"Compound": "CNC(=O)[C@@H]1CC[C@@H](n2c(-c3ccc4cnccc4c3)nc3ccc(C(=O)NCc4cccc(C(N)=O)c4)cc32)C1", "target": "ABL1 E255K phosphorylated", "observed": "binding", "technique": "competition with immobilised ligand", "tested at": "1 µM", "endpoint": "remaining binding", "value": "100%"}
{"Compound": "CN(CCCC(F)(F)F)c1nccc(-c2cnn3ncccc23)n1", "target": "ABL1 E255K", "observed": "binding", "tested at": "1 µM", "endpoint": "remaining binding", "value": "98%"}
{"Compound": "Nc1ncnc2occ(-c3ccc(NC(=O)Nc4cc(C(F)(F)F)ccc4F)cc3)c12", "target": "ABL1 F317I non-phosphorylated", "observed": "cell-free assay", "mode": "inhibitor", "tested at": "20 µM", "endpoint": "remaining signal", "value": "0.45%"}
{"Compound": "Cc1cc(NC(=O)c2cccc3cc(-c4cccc5[nH]nc(N)c45)ccc23)ccc1F", "target": "ABL1 Y253F", "observed": "enzyme activity", "mode": "inhibitor", "tested at": "0.1 µM", "endpoint": "activity vs control", "value": "91%"}
{"Compound": "Cc1cc(C)c(-n2ccn3nc(-c4cccnc4)cc23)cc1NC(=O)c1cc(C#N)cc(S(F)(F)(F)(F)F)c1", "target": "ABL1 F317L phosphorylated", "observed": "cell-free assay", "technique": "competition with immobilised ligand", "tested at": "0.1 µM", "endpoint": "remaining binding", "value": "63.3%"}
{"Compound": "CCCOc1ccc(OC)c(F)c1C(=O)c1ccc(C(=O)N[C@@H]2CNC[C@H]2NC(=O)c2ccc3[nH]ncc3c2)cc1", "target": "Tyrosine-protein kinase ABL1 (ABL1, Homo sapiens, UniProt P00519, M351T)", "observed": "enzyme activity", "mode": "inhibitor", "tested at": "10 µM", "endpoint": "remaining activity", "value": "113%"}
{"Compound": "O=C1NC(=O)c2cc(Nc3ccc(F)cc3)c(Nc3ccc(F)cc3)cc21", "target": "ABL1", "observed": "cell-free assay", "tested at": "0.5 µM", "endpoint": "remaining signal", "value": "95.7%"}
{"Compound": "COc1cc2ncnc(Nc3ccc(Oc4ccccc4)c(C)c3C)c2cc1OC", "target": "ABL1 E255K", "observed": "enzyme activity", "mode": "inhibitor", "tested at": "1 µM", "endpoint": "inhibition", "value": "5%"}
{"Compound": "Cc1ccc(C(=O)NCc2ccsc2)cc1C#Cc1cn(C(C)C)c2ncnc(N)c12", "target": "ABL1", "observed": "enzyme activity", "mode": "inhibitor", "tested at": "1 µM", "endpoint": "activity vs control", "value": "1%"}
{"Compound": "COc1cc(-c2cc(-c3ccc(N4CCNCC4)cc3)cnc2N)cc(OC)c1OC", "target": "ABL1 T315I", "observed": "enzyme activity", "mode": "inhibitor", "tested at": "0.1 µM", "endpoint": "inhibition", "value": "13%"}
{"Compound": "Cc1ccc(NC(=O)c2ccc(C)c(C(F)(F)F)c2)cc1C#Cc1nn(C2CCC(O)CC2)c2ncnc(N)c12 (centres unmarked)", "target": "ABL1 Y253F", "observed": "cell-free assay", "tested at": "10 µM", "endpoint": "remaining signal", "value": "0%"}
{"Compound": "Cc1cnc(Nc2ccc(C(=O)N3CCC(N4CCCC4)CC3)cc2)nc1-c1cc2ccccc2s1", "target": "ABL1 F317L phosphorylated", "observed": "binding", "technique": "competition with immobilised ligand", "tested at": "1 µM", "endpoint": "remaining binding", "value": "21%"}
{"Compound": "CCOC(=O)c1cc2cc(-c3cc(C(=O)NCc4ccc(C(=O)O)cc4)nn3C)ccc2[nH]1", "target": "Tyrosine-protein kinase ABL1, phosphorylated (ABL1, Homo sapiens, UniProt P00519, T315I)", "observed": "cell-free assay", "technique": "competition with immobilised ligand", "tested at": "0.1 µM", "endpoint": "remaining binding", "value": "92%"}
{"Compound": "C[C@@H]1CCN(C(=O)CC#N)C[C@@H]1N(C)c1ncnc2[nH]ccc12", "target": "ABL1", "observed": "cell-free assay", "mode": "inhibitor", "tested at": "0.5 µM", "endpoint": "remaining signal", "value": "101%"}
{"Compound": "CC(C)c1ccc(NC(=O)c2cccs2)c(-c2nc3ccccc3[nH]c2=O)c1", "target": "ABL1", "observed": "enzyme activity", "mode": "inhibitor", "tested at": "1 µM", "endpoint": "activity vs control", "value": "115%"}
{"Compound": "Nc1cnc(N2CCc3cc(S(=O)(=O)Nc4c(F)cc(Cl)cc4F)cc(N4CCCC4=O)c32)nc1", "target": "ABL1 F317L phosphorylated", "observed": "cell-free assay", "technique": "competition with immobilised ligand", "tested at": "1 µM", "endpoint": "remaining binding", "value": "78%"}
{"Compound": "O=C(NCC1CCOCC1)c1n[nH]cc1NC(=O)c1c(F)cccc1F", "target": "Tyrosine-protein kinase ABL1, non-phosphorylated (ABL1, Homo sapiens, UniProt P00519, Q252H)", "observed": "binding", "technique": "competition with immobilised ligand", "tested at": "1 µM", "endpoint": "remaining binding", "value": "82%"}
{"Compound": "CCCOc1ccc([C@H]2[C@H](C(=O)O)[C@@H](c3ccc4c(c3)OCO4)CN2CC(=O)Nc2c(CC)cccc2CC)cc1", "target": "Tyrosine-protein kinase ABL1, non-phosphorylated (ABL1, Homo sapiens, UniProt P00519, F317L)", "observed": "cell-free assay", "technique": "competition with immobilised ligand", "tested at": "1 µM", "endpoint": "remaining binding", "value": "62%"}
{"Compound": "O=C1Nc2ccc(Cl)cc2C1=Cc1cc(Cl)c(O)c(Cl)c1", "target": "ABL1", "observed": "cell-free assay", "tested at": "0.5 µM", "endpoint": "remaining signal", "value": "84%"}
{"Compound": "CC(=O)N1CCC(c2ccc(C(=O)NC(=N)N)cc2C(F)(F)F)CC1", "target": "ABL1 F317I phosphorylated", "observed": "binding", "tested at": "1 µM", "endpoint": "remaining binding", "value": "96%"}
{"Compound": "c1cncc(-c2cccc(Nc3nccc(NC4CCCCC4)n3)c2)c1", "target": "ABL1 F317I phosphorylated", "observed": "binding", "technique": "competition with immobilised ligand", "tested at": "10 µM", "endpoint": "remaining binding", "value": "100%"}
